Assay results from ChEMBL document CHEMBL4049426, “Identification of the Clinical Candidate (R)-(1-(4-Fluorophenyl)-6-((1-methyl-1H-pyrazol-4-yl)sulfonyl)-4,4a,5,6,7,8-hexahydro-1H-pyrazolo[3,4-g]isoquinolin-4a-yl)(4-(trifluoromethyl)pyridin-2-yl)methanone (CORT125134): A Selective Glucocorticoid Receptor (GR) Antagonist” (J Med Chem, 2017).
Active and inactive are the calls of the source. The calls are words filed in the database; no cut-off is given here.

Key:
[1] = target: T1, Glucocorticoid receptor (Rattus norvegicus) (UniProt P06536); assay: (§1) Agonist activity at rat glucocorticoid receptor in primary hepatocytes assessed as induction of tyrosine amino transferase activity measured after 20 hrs; type: cell-based
T1 sequence (whole entry): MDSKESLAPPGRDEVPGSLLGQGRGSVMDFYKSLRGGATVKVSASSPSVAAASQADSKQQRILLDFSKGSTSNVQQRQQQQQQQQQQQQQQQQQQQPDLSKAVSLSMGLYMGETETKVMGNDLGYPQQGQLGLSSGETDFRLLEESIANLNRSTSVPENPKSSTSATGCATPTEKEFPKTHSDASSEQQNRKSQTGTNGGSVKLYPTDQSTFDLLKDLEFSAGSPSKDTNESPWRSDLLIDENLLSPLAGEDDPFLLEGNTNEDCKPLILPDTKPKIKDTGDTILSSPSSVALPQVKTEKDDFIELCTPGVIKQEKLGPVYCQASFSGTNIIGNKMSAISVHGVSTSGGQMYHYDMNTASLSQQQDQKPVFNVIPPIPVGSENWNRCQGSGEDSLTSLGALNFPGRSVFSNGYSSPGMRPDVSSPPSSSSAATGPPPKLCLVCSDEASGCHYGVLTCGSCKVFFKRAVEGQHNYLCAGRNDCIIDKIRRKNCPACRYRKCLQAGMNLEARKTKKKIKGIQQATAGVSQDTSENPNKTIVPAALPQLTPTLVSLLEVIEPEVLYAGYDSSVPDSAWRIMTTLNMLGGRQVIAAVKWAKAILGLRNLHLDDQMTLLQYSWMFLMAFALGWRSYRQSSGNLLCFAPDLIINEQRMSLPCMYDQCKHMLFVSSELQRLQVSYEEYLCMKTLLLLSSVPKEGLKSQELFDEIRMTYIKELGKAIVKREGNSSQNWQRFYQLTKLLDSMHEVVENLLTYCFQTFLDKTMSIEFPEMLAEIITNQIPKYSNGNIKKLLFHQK

Glucocorticoid receptor = target: T2, Glucocorticoid receptor (Rattus norvegicus, UniProt P06536); assay: as §1; type: cell-based
T2 sequence (P06536 whole entry): T1 sequence (whole entry)

[2] = target: T3, Glucocorticoid receptor (Homo sapiens) (UniProt P04150); assay: Agonist activity at glucocorticoid receptor in human primary hepatocytes assessed as induction of tyrosine amino transferase activity measured after 20 hrs relative to control; type: cell-based
T3 sequence (whole entry): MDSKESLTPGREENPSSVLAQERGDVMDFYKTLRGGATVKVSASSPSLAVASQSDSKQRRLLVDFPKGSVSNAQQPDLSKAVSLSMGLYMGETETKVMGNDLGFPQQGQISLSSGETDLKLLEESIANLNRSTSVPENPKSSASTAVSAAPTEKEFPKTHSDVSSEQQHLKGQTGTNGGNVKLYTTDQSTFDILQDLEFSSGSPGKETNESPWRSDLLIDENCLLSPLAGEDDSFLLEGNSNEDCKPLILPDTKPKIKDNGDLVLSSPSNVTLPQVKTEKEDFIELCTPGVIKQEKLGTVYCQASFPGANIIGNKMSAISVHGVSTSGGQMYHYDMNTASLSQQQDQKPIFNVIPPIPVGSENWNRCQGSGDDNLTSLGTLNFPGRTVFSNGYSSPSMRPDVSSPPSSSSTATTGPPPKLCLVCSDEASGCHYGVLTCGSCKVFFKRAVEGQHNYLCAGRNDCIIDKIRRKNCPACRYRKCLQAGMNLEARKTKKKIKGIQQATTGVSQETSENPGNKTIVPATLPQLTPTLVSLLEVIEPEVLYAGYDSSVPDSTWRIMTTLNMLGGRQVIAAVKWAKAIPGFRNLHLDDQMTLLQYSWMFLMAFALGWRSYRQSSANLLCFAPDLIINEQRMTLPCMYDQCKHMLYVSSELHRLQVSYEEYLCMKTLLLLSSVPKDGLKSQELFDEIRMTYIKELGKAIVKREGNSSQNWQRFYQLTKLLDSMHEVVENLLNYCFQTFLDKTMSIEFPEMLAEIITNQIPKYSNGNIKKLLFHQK

[3] = Protein binding in rat plasma; type: ADME, cell-free; details: read-out: PPB (converted)
androgen receptor = target: T4, androgen receptor (Homo sapiens, UniProt P10275); assay: Inhibition of radioligand binding to androgen receptor (unknown origin) at 1 uM relative to control
T4 sequence (P10275 whole entry): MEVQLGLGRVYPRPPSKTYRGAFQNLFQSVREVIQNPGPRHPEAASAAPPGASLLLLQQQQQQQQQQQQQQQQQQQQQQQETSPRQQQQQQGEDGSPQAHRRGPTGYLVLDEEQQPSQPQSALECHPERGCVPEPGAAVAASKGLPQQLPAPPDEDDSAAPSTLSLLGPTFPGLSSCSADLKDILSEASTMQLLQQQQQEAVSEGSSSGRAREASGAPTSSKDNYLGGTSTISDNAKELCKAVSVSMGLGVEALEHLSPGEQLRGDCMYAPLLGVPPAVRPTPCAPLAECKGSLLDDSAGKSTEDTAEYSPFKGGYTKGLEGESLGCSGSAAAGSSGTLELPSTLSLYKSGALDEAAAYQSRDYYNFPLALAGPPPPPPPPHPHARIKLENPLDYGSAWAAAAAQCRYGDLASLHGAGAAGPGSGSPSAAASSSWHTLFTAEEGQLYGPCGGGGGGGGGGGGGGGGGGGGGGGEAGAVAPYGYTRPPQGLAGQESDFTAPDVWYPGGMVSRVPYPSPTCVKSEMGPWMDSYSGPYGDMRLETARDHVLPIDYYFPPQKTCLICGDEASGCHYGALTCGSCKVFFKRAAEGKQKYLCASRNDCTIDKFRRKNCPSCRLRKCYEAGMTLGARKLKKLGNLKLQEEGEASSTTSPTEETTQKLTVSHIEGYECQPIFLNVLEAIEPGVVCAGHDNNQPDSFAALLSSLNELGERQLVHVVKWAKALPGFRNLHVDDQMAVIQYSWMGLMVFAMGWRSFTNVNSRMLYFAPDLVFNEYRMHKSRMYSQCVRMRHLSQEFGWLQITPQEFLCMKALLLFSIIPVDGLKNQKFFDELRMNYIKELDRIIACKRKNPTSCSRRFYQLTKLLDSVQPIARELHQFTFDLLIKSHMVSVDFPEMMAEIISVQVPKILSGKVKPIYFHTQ

Macaca mulatta = organism: Macaca mulatta; assay: Agonist activity at monkey glucocorticoid receptor in primary hepatocytes assessed as induction of tyrosine amino transferase activity measured after 20 hrs; type: cell-based
Rattus norvegicus = assay: In vivo antagonist activity at glucocorticoid receptor in Sprague-Dawley rat cortisone model of exogenous Cushing's syndrome assessed as inhibition of plasma insulin levels at 30 mg/kg, po bid via gavage for 6 days pretreated for 12 hrs followed by cortisone 21-acetate treatment measured 24 hrs after last cortisone 21-acetate treatment; type: functional, organism-based
Method in brief: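 Male Sprague Dawley rats (200-250g), 3-day vehicle baseline, groups of eight. Compound as suspension in DMSO:Tween 80:0.5% HPMC 10:0.1:89.9, oral gavage twice daily for 6 days; cortisone 21-acetate 30mg/kg s.c. daily in 1% methylcellulose. Tail-vein blood 24 h after last cortisone (12 h after last compound); glucose by clinical reagent, insulin by ultrasensitive rat ELISA.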

Compound `Cn1cc(S(=O)(=O)N2CCC3=Cc4c(cnn4-c4ccc(F)cc4)C[C@]3(C(=O)c3cc(C(F)(F)F)ccn3)C2)cn1` [RELACORILANT] has an Emax [1] of 22%, an EC50 (Glucocorticoid receptor) of over 10 µM and an Emax [2] of 0%. The fraction unbound [3] was 0.003, the inhibition at 1 µM (androgen receptor) was under 10% and the Emax (Macaca mulatta) was 0%. For the same compound, the inhibition (Rattus norvegicus) was “Active”.
